Experimental findings from ChEMBL document CHEMBL4680098, “Next-Generation Reduction Sensitive Lipid Conjugates of Tenofovir: Antiviral Activity and Mechanism of Release” (J Med Chem, 2016) are described below.

Broadly, the EC50 is the concentration needed to bring the measured effect to its halfway point. As a reminder, the CC50 is the concentration giving 50% cytotoxicity.

SMILES strings stand for the structures. Counter-ions that a name gives are not always drawn.

Data set [1] in a line: Stability in glycine/HCl buffer at pH 2.0 assessed as compound decomposition by LC-MS analysis. It counts as physicochemical. The gist of the method: (§1)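 Freshly prepared buffer (3.0 ml) was equilibrated at 37.4 ± 0.2 °C with DTT at ~0.1 M and stirred 10 min. Compound stock in water/MeOH was then added. Aliquots were taken from 0 min to 24 h, with shorter intervals where needed, diluted to 1025 µL with H₂O/MeOH/HCOOH (75:25:0.1) and analysed by LC-MS.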

The nature of data set [2]: Stability in aqueous carbonate/bicarbonate buffer at pH 9.19 assessed as compound decomposition by LC-MS analysis. Format: physicochemical. In a few lines: as §1
For another data set, the system named is Hepatitis B virus. Nature of the data set: Antiviral activity against HBV infected in human HepG2 assessed as reduction in viral replication incubated for 6 days by real time Q-PCR analysis. It counts as functional, organism-based. Particulars: HepG2, 144 h. In a few lines: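 Cells seeded at 1x10⁴/well, held 24 h at 37°C in 5% CO₂. Six ten-fold serial compound dilutions in RPMI1640 with 10% FBS were added in triplicate; medium-only wells served as virus controls. Cultured 6 days; medium with compound renewed on day 3. Day-6 supernatant diluted in buffer containing 40 μg/ml sheared salmon sperm DNA, boiled 15 min, then qPCR; HBV DNA copies interpolated from standard curve.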

A short description of data set [3]: Stability in PBS buffer at pH 7.4 assessed as compound decomposition by LC-MS analysis. Format: physicochemical. The gist of the method: as §1
For the next data set, the system named is HepG2. In words: (§2) Cytotoxicity in uninfected human hepG2 assessed as reduction in cell viability by XTT assay. Format: cell-based. As to conditions: hepg2. The gist of the method: (§3)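 Uninfected cells were plated and treated as in the anti-HBV plate: six ten-fold compound dilutions, 6 days at 37°C in 5% CO₂, medium renewed day 3. The monolayer was stained with XTT on day 6 and read at 450/650 nm, in triplicate.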
Background: Tetrazolium assays rely on reduction of a dye to a coloured formazan, in cell work by metabolically active cells.

Data set [4] can be described thus: Stability in aqueous carbonate/bicarbonate buffer at pH 10.16 assessed as compound decomposition measured within 8 mins by LC-MS analysis. Particulars: read-out: Drug degradation. Format: physicochemical. In a few lines:
as §1

Data set [5] in a line: Cytotoxicity in uninfected human PBMC assessed as reduction in cell viability by XTT assay. Format: tissue-based. In a few lines: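 Fresh HIV/HBV-negative human PBMCs isolated by Ficoll-Hypaque and stimulated 48-72 h with 2 µg/mL PHA-P, then kept in RPMI 1640 with 15% FBS and IL-2. Plates were set up as for the anti-HIV assay but without virus, with compound up to 100 μM in log dilutions, for 7 days. Viability read by XTT at 450/650 nm, in triplicate.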

The nature of data set [6]: Therapeutic index, ratio of CC50 for uninfected human PBMC to EC50 for HIV1 infected in human PBMC. Format: toxicity. As to conditions: PBMC (uninfected for CC50, HIV-1 infected for EC50).
The nature of data set [7]: Aqueous solubility of compound. As to conditions: buffer. Format: physicochemical.
Data set [8] has as its system Human immunodeficiency virus 1. In words: Antiviral activity against HIV1 infected in human PBMC assessed as reduction in viral replication incubated for 7 days by radioactive incorporation polymerization assay based reverse transcriptase activity detection method. It counts as functional, organism-based. As to conditions: Human immunodeficiency virus 1, PBMC, 168 h. In a few lines:
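Fresh donor PBMCs (HIV/HBV negative) were isolated on Ficoll-Hypaque and stimulated 48-72 hr with PHA-P. They were then kept in RPMI 1640 with 15% FBS and IL-2, and used 72 hr after stimulation at 1×10^6 cells/ml. Compounds were tested up to 100 μM in five serial logarithmic dilutions. Infection used 50-150 TCID₅₀ per well (MOI ~0.002), in triplicate, with supernatant RT activity read at day 7.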

Data set [9] can be described thus: Stability in pH 2.0 buffer assessed as compound decomposition measured up to 350 mins at 37 degC by LC-MS analysis. Particulars: pH 2, 350 min. Format: physicochemical.
Data set [10] in a line: Stability in pH 11.56 buffer assessed as compound decomposition measured up to 350 mins at 37 degC by LC-MS analysis. As to conditions: pH 11.56, 350 min. It counts as physicochemical.
Data set [11] is described as follows: Stability in pH 9.2 buffer assessed as compound decomposition measured up to 350 mins at 37 degC by LC-MS analysis. It counts as physicochemical. As to conditions: pH 9.2, 350 min.
Data set [12] is described as follows: Therapeutic index, ratio of CC50 for uninfected human HepG2 cells to EC50 for HBV infected in human HepG2 cells. Format: toxicity, cell-based.
The nature of data set [13]: as §2. It counts as cell-based. Particulars: uninfected HepG2 cells. The gist of the method:
as §3

A short description of data set [14]: Retention time in PBS buffer at pH 7.4 using compound 6 by LC-MS analysis. It counts as physicochemical.

Turning to `C[C@H](Cn1cnc2c(N)ncnc21)OCP(=O)(O)OCCS`, the Stabilty result was “Stable” in data set [1], “Unstable” in data set [2] and “Stable” in data set [3]. Further, in the data set with Hepatitis B virus, the half-maximal effective concentration (EC50) came to 41.9 µM. In addition, the CC50 (with HepG2; in data set [5] (pbmc)) was > 100 µM each time. Moreover, the degraded at 8 min in data set [4] was 100%.
Consider `CCCCCCCCCCCCCCCCSSCCOP(=O)(O)CO[C@H](C)Cn1cnc2c(N)ncnc21`, for which the selectivity ratio in [6] came to 22000. In addition, the solubility entry in data set [7] is reported as “Insoluble”. Besides, the EC50 was 0.02 µM in the data set on Hepatitis B virus and 0.00065 µM in data set [8]. In addition, the CC50 in the data set on HepG2 is > 25 µM.
`CCCCCCCCCCCCCCCCSSc1ccccc1COP(=O)(O)CO[C@H](C)Cn1cnc2c(N)ncnc21`: the EC50 in the data set with Hepatitis B virus was 4.48 µM. The values for the 50% cytotoxic concentration (CC50) (with HepG2; in data set [5] (pbmc)) were 17.5 µM and 17.2 µM, respectively.
In the case of `C[C@H](Cn1cnc2c(N)ncnc21)OCP(=O)(O)OCCCCS`, the Stabilty entry in data set [9], in [10] and in data set [11] was “Stable” in each case. Also, in the data set with Hepatitis B virus, the concentration for a half-maximal effect (EC50) was > 100 µM. Besides, the half-maximal cytotoxic concentration (CC50) (in the data set on HepG2; in data set [5] (pbmc)) was > 100 µM throughout.
As for `CCCCCCCCCCCCCCCCSSCCCCOP(=O)(O)CO[C@H](C)Cn1cnc2c(N)ncnc21`, the selectivity ratio in [6] is > 100000. For the same compound, the solubility entry in data set [7] is “Insoluble”. The EC50 with Hepatitis B virus is 0.248 µM; in data set [8] it was < 0.0005 µM. Further, the CC50 (in the data set with HepG2; in data set [5] (pbmc)) was > 50 µM each time.
With `CCCCCCCCCCCCCCCCSSCc1ccccc1COP(=O)(O)CO[C@H](C)Cn1cnc2c(N)ncnc21`, the selectivity ratio in data set [12] stood at 214. Also, the EC50 in the data set on Hepatitis B virus is 0.152 µM; in data set [8] it was < 0.0005 µM. Moreover, the CC50 was found to be 32.5 µM in the data set with HepG2 and 15.9 µM in data set [5] (pbmc).
`CCCCCCCCCCCCSSCCCCCCOP(=O)(O)CO[C@H](C)Cn1cnc2c(N)ncnc21`: the selectivity ratio in data set [6] was > 7000; in data set [12], > 47. The EC50 in the data set with Hepatitis B virus turned out to be 1.05 µM; in [8] it was 0.007 µM. The cytotoxic concentration (CC50) in data set [13] and in [5] (uninfected PBMC) was > 50 µM throughout.
Regarding `C[C@H](Cn1cnc2c(N)ncnc21)OCP(=O)(O)O` [TENOFOVIR ANHYDROUS], the Retention_time in data set [14] is reported as 0.66 min. Further, in data set [8], the half-maximal effective concentration (EC50) amounted to 0.32 µM. Further, the CC50 in data set [5] (pbmc) was > 100 µM.
With `CC(C)OC(=O)OCOP(=O)(CO[C@H](C)Cn1cnc2c(N)ncnc21)OCOC(=O)OC(C)C` [TENOFOVIR DISOPROXIL FUMARATE], the results for the selectivity ratio in [6] and in [12] were 9500 and 190, respectively. The 50% effective concentration (EC50) in the data set on Hepatitis B virus was 0.34 µM; in data set [8] it was 0.0045 µM. Further, the 50% cytotoxic concentration (CC50) in the data set with HepG2 amounted to 64.5 µM.
